Each block holds one compound with its values, some of them ahead of it. Calls of active or inactive are those of the source. The calls are words filed in the database; no cut-off is given here.
Key:
[1] = Metabolic stability in mouse liver microsomes assessed as parent compound remaining at 1 uM after 0.5 hrs by LC-MS/MS analysis; format: ADME, microsome; details: read-out: Stability
[2] = Tmax in C57BL/6J mouse at 30 mg/kg, po by LC-MS/MS analysis; format: ADME, organism-based; details: in vivo
[3] = Cmax in C57BL/6J mouse at 30 mg/kg, po by LC-MS/MS analysis; format: ADME, organism-based; parameters: dose 30 mg/kg, route oral; details: in vivo
HepG2 = experiment: Inhibition of human recombinant BMP6-stimulated hepcidin mRNA expression in human HepG2 cells after 6 hrs by qRT-PCR analysis; format: functional, cell-based; details: HepG2, 6 h
Mus musculus = experiment: Antiinflammatory activity in C57BL/6J mouse assessed as reduction in recombinant mouse IL-6 induced serum hepcidin level at 30 mg/kg, po pretreated for 30 mins followed by IL-6 challenge measured after 4 hrs by LC-MS/MS analysis; format: functional, organism-based
Summary of the method: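 9-week-old male C57BL/6J mice were dosed orally at 30 mg/kg (0.5% methylcellulose suspension, n = 4) 30 min before intravenous mouse IL-6. Blood was taken 4 h after IL-6 and serum hepcidin was measured. Groups were compared by t-test against saline-treated and 0.5% MC vehicle-treated groups.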

[4] = Lipophilicity, log D of the compound; format: physicochemical; details: octanol/water
[5] = target: Cyclin-dependent kinase 2 (Homo sapiens) (UniProt P24941); experiment: Inhibition of CDK2 (unknown origin) at 0.078 uM relative to control
[6] = AUC in C57BL/6J mouse at 30 mg/kg, po by LC-MS/MS analysis; format: ADME, organism-based; details: in vivo
[7] = target: Serine/threonine-protein kinase pim-3 (Homo sapiens) (UniProt Q86V86); experiment: Inhibition of PIM3 (unknown origin) at 0.45 uM relative to control
[8] = target: T1, Calcium/calmodulin-dependent protein kinase type IV (Homo sapiens) (UniProt Q16566); experiment: Inhibition of CAMK4 (unknown origin) at 0.45 uM relative to control
T1 sequence (whole entry): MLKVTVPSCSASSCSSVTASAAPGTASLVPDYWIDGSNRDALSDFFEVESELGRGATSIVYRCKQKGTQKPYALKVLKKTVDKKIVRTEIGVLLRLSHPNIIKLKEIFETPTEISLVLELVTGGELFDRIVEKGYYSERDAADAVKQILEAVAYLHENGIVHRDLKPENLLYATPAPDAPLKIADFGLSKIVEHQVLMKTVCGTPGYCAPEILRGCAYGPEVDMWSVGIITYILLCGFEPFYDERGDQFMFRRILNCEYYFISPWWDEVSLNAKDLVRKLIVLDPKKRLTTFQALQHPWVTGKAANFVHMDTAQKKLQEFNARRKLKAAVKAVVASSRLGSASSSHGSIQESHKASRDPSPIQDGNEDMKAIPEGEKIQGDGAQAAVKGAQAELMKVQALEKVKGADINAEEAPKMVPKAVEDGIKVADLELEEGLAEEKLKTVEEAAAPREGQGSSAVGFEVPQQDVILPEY

[9] = target: High affinity nerve growth factor receptor (Homo sapiens) (UniProt P04629); experiment: Inhibition of TRKA (unknown origin) at 0.45 uM relative to control
[10] = target: Dual specificity protein kinase CLK3 (Homo sapiens) (UniProt P49761); experiment: Inhibition of CLK3 (unknown origin) at 0.45 uM relative to control
[11] = target: Serine/threonine-protein kinase BRSK1 (Homo sapiens) (UniProt Q8TDC3); experiment: Inhibition of BRSK1 (unknown origin) at 0.45 uM relative to control
[12] = target: Serine/threonine-protein kinase 10 (Homo sapiens) (UniProt O94804); experiment: Inhibition of LOK (unknown origin) at 0.45 uM relative to control
[13] = target: Cyclin-dependent kinase 1/cyclin B1 (Homo sapiens) (UniProt P06493+P14635); experiment: Inhibition of CDK1/CyclinB (unknown origin) at 0.45 uM relative to control; format: protein-complex assay
[14] = target: AMPK alpha2/beta1/gamma1 (Homo sapiens) (UniProt P54646+P54619+Q9Y478); experiment: Inhibition of AMPK-alpha2/beta1/gamma1 (unknown origin) at 0.45 uM relative to control; format: protein-complex assay
[15] = target: Serine/threonine-protein kinase PAK 2 (Homo sapiens) (UniProt Q13177); experiment: Inhibition of PAK2 (unknown origin) at 0.45 uM relative to control
[16] = target: Serine/threonine-protein kinase D3 (Homo sapiens) (UniProt O94806); experiment: Inhibition of PKD3 (unknown origin) at 0.45 uM relative to control
[17] = target: Tyrosine-protein kinase Lyn (Homo sapiens) (UniProt P07948); experiment: Inhibition of LYN (unknown origin) at 0.49 uM relative to control
[18] = target: T2, Interleukin-1 receptor-associated kinase 4 (Homo sapiens) (UniProt Q9NWZ3); experiment: Inhibition of IRAK4 (unknown origin) at 0.49 uM relative to control
T2 sequence (whole entry): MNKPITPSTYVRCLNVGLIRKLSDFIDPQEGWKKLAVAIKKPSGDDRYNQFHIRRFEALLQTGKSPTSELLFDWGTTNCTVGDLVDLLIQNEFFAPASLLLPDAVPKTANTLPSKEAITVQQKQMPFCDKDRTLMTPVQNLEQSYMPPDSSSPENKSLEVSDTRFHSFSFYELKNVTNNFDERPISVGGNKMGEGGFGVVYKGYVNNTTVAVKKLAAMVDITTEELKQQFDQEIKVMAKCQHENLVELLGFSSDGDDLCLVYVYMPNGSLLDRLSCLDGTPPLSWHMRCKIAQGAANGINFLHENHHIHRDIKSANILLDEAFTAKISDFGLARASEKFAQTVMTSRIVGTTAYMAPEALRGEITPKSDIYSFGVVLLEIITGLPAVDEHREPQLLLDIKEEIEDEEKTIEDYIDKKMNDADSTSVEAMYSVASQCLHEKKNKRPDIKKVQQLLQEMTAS

[19] = target: Ephrin type-A receptor 1 (Homo sapiens) (UniProt P21709); experiment: Inhibition of EPHA1 (unknown origin) at 0.49 uM relative to control
[20] = target: Mitogen-activated protein kinase 14 (Homo sapiens) (UniProt Q16539); experiment: Inhibition of p38a (unknown origin) at 0.49 uM relative to control
[21] = target: Interleukin-1 receptor-associated kinase 1 (Homo sapiens) (UniProt P51617); experiment: Inhibition of IRAK1 (unknown origin) at 0.49 uM relative to control
[22] = target: Mast/stem cell growth factor receptor Kit (Homo sapiens) (UniProt P10721); experiment: Inhibition of KIT (unknown origin) at 0.49 uM relative to control
[23] = target: Tyrosine-protein kinase SYK (Homo sapiens) (UniProt P43405); experiment: Inhibition of SYK (unknown origin) at 0.49 uM relative to control
[24] = target: Dual specificity tyrosine-phosphorylation-regulated kinase 4 (Homo sapiens) (UniProt Q9NR20); experiment: Inhibition of DYRK4 (unknown origin) at 0.49 uM relative to control
[25] = target: Tyrosine-protein kinase Fyn (Homo sapiens) (UniProt P06241); experiment: Inhibition of FYN (unknown origin) at 0.49 uM relative to control
Tyrosine-protein kinase Fyn (Homo sapiens), sequence (P06241 2-537 limits assumed): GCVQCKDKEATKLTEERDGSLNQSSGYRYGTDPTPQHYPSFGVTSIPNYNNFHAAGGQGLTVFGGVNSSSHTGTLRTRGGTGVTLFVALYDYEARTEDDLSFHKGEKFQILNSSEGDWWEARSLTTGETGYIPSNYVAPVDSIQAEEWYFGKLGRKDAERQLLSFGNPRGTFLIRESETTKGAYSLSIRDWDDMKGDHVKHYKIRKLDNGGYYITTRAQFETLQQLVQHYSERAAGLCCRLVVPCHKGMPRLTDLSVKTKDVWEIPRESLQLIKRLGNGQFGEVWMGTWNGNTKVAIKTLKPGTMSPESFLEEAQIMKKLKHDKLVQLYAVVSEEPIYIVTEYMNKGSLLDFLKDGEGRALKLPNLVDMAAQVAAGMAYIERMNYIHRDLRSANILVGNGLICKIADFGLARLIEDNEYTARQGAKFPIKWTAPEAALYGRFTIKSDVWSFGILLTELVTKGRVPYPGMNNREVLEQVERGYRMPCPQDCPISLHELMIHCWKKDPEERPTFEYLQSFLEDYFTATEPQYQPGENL

Serine/threonine-protein kinase D3 (Homo sapiens), sequence (O94806 whole entry): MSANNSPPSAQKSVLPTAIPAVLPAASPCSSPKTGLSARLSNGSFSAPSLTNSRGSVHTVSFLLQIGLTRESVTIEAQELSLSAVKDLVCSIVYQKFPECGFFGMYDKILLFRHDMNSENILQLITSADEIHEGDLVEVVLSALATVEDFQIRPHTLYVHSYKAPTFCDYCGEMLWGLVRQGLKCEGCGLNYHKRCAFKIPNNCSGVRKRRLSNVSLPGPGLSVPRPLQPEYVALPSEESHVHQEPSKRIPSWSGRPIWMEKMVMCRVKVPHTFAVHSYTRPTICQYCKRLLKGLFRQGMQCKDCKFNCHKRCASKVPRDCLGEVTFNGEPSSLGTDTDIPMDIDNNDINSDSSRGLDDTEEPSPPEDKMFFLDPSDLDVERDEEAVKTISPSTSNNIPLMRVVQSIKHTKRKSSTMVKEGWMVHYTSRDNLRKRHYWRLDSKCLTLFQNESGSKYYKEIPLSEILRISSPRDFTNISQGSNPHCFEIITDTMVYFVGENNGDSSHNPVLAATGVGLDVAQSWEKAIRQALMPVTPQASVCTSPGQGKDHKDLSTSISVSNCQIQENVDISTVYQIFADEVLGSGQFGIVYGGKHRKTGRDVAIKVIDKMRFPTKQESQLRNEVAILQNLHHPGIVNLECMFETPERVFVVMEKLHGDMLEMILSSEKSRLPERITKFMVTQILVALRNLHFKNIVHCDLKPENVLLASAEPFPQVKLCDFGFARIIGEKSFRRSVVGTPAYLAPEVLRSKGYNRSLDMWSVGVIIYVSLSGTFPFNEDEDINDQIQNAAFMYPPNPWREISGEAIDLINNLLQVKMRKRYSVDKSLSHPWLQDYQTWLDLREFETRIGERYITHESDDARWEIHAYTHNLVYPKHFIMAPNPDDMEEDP
High affinity nerve growth factor receptor (Homo sapiens), sequence (P04629 33-796 limits assumed): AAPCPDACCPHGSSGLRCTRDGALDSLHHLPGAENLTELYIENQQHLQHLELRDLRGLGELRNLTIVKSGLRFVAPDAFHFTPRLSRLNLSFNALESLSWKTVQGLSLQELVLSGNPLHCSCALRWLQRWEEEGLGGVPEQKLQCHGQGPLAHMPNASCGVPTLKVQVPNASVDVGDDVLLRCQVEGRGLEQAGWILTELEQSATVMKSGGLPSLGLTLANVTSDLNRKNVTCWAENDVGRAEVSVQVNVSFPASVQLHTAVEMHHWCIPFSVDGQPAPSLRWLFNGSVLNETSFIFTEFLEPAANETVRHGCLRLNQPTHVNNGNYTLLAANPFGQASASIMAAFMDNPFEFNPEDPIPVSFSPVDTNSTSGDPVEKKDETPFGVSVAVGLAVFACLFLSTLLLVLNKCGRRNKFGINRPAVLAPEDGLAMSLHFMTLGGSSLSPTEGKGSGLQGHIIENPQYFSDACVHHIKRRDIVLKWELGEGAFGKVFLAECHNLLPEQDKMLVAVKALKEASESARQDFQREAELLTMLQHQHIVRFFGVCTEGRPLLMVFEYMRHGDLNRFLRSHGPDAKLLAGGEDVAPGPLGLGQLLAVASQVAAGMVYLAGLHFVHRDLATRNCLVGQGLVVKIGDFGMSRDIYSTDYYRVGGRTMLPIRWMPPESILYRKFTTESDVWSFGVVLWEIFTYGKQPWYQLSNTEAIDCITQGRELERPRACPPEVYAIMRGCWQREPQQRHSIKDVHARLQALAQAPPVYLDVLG
Mast/stem cell growth factor receptor Kit (Homo sapiens), sequence (P10721 whole entry): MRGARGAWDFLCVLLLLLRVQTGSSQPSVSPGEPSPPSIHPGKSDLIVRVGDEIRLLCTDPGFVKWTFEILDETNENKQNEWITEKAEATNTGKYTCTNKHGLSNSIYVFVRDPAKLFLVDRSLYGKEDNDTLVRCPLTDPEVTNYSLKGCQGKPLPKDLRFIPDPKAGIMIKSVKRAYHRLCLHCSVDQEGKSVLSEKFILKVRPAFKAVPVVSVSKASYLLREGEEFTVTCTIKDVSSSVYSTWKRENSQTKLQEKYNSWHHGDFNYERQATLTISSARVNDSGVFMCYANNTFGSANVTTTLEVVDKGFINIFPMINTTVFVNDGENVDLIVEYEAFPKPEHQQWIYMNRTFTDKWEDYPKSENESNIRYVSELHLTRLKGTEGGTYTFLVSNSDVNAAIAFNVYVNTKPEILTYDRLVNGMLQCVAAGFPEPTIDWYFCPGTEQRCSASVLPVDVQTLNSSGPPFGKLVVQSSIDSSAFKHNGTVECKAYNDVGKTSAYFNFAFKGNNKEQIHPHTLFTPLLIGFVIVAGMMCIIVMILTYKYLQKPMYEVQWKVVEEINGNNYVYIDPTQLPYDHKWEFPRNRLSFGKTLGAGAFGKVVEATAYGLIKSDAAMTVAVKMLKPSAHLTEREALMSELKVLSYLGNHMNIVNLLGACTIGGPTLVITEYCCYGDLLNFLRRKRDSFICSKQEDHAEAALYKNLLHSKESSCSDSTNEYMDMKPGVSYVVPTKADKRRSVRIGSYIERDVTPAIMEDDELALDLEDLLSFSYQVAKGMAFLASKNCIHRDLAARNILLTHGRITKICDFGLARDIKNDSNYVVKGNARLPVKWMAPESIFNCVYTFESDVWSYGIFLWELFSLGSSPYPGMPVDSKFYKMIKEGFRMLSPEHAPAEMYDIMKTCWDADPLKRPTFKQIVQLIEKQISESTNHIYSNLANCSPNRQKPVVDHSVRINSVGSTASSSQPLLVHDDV
Serine/threonine-protein kinase PAK 2 (Homo sapiens), sequence (Q13177 whole entry): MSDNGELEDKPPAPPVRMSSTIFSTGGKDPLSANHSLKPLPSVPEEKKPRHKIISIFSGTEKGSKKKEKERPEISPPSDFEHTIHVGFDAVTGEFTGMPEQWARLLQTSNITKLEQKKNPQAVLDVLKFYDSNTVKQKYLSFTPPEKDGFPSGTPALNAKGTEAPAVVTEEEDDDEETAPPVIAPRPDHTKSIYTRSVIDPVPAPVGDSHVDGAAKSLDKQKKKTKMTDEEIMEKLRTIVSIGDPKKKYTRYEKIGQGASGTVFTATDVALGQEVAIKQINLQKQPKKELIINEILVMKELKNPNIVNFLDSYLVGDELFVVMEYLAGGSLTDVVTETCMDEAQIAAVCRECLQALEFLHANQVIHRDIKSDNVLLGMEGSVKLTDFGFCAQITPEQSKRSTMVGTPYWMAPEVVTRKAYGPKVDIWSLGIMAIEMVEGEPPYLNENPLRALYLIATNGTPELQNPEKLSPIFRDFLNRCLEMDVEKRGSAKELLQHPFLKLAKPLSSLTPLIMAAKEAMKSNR
Dual specificity protein kinase CLK3 (Homo sapiens), sequence (P49761 whole entry, looked up): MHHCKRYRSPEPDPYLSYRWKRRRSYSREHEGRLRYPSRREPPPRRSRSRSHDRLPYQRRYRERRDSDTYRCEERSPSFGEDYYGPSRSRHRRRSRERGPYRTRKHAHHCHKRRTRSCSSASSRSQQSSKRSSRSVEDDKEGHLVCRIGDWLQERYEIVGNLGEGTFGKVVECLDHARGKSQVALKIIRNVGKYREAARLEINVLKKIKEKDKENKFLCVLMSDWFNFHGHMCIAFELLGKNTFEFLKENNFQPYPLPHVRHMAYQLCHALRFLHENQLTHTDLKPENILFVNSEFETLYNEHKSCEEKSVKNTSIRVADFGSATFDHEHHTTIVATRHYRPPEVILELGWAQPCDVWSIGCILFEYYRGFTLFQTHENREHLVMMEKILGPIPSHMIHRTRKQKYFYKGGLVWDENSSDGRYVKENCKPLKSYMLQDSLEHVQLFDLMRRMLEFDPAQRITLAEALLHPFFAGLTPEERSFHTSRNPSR
Serine/threonine-protein kinase BRSK1 (Homo sapiens), sequence (Q8TDC3 whole entry): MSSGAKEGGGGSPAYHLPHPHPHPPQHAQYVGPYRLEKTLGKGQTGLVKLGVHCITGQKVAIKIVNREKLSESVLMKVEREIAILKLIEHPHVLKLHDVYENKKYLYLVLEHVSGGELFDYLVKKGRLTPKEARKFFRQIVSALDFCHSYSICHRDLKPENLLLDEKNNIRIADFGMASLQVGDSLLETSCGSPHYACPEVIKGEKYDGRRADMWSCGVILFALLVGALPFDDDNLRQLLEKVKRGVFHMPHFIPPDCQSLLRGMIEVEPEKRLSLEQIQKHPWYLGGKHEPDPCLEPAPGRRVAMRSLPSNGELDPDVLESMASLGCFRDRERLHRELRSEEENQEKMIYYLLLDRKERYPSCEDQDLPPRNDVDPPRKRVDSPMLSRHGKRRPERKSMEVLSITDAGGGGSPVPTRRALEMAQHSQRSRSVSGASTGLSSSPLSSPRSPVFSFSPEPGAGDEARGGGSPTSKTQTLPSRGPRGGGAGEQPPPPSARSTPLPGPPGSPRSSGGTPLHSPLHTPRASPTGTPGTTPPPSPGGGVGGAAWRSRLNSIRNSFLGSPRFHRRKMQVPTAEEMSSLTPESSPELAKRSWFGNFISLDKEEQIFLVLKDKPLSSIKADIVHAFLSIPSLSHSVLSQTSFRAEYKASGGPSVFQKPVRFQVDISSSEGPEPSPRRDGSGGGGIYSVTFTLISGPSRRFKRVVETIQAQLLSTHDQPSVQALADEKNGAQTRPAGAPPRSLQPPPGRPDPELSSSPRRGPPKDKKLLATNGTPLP

remaining at 0.5 h, 1 µM [1]: 87%
Tmax [2]: 1 h
Cmax [3]: 9.17 µg/mL
IC50 (HepG2): 0.039 µM
logD [4]: 2.5
inhibition [5]: -4.3%
AUC [6]: 36.2 µg·h/mL
SMILES: COC(=O)Nc1noc2cc(-c3c(-c4ccccn4)n[nH]c3C)ccc12
Activity (Mus musculus): Active

inhibition [7]: -2.3%
inhibition [8]: 0%
remaining at 0.5 h, 1 µM [1]: 80%
Tmax [2]: 3.25 h
inhibition [9]: 93.7%
inhibition [10]: 6.7%
Cmax [3]: 0.92 µg/mL
inhibition [11]: 14%
inhibition [12]: 9.3%
inhibition [13]: 5.3%
IC50 (HepG2): 0.23 µM
inhibition [14]: 26%
inhibition [15]: -2.7%
inhibition [16]: 0.3%
logD [4]: 2.4
AUC [6]: 2.55 µg·h/mL
SMILES: Cc1n[nH]c(C)c1-c1ccc2c(NC(=O)c3ccc(N4CCN(C)CC4)cc3)n[nH]c2c1
Activity (Mus musculus): Active

inhibition [17]: 6.7%
inhibition [18]: 2%
inhibition [19]: 3.3%
inhibition [20]: -1.7%
inhibition [21]: 6.7%
IC50 (HepG2): 0.29 µM
inhibition [22]: 1%
inhibition [23]: 0.7%
inhibition [24]: 1.3%
inhibition [25]: 2.7%
SMILES: Cc1[nH]nc(C2CC2)c1-c1ccc2c(NC(=O)C3CC3)noc2c1

— ChEMBL document CHEMBL4052759, “Discovery of DS79182026: A potent orally active hepcidin production inhibitor” (Bioorg Med Chem Lett, 2017)
